# Reference: ChEMBL document CHEMBL1287645, “Synthesis and anti-prion activity evaluation of aminoquinoline analogues” (Eur J Med Chem, 2010)
# The source made the active and inactive calls. The calls are words filed in the database; no cut-off is given here.
# Key:
# [1] = molecular target: Major prion protein (Mesocricetus auratus) (UniProt P04273); assay: Inhibition of Syrian hamster prion protein (109-149) aggregation assessed as compound concentration required to inhibit 50% aggregation by spectrofluorimetric analysis
# Outline: (§1)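 Synthetic hamster PrP 109–149 peptide was solubilized in 50 mM MES pH 5.0 with 6 M urea and 10 mM SDS, where it stays unfolded. It was diluted at least 100-fold to 0.5 µM in 50 mM MES pH 5.0 containing increasing compound concentrations. Light scattering (450 nm excitation/emission) was followed over time. Maximum scattering was normalized to the no-compound control (100% aggregation) and to the peptide in 6 M urea (0%). Values are means of three independent measurements.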
# [2] = molecular target: Major prion protein (Mesocricetus auratus) (UniProt P04273); assay: Inhibition of Syrian hamster prion protein (109-149) aggregation assessed as changes in light scattering at 0.1 uM by spectrofluorimetric analysis relative to control; outline: as §1
# [3] = molecular target: Major prion protein (Mesocricetus auratus) (UniProt P04273); assay: Reduction of thioflavin T binding to Syrian hamster prion protein (109-149) at 10 uM after 10 mins by fluorescence assay
# Outline: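 Peptide at 1.0 µM was incubated with compound at 10 µM in pH 5.0 buffer. After 10 min, thioflavin T was added to 20 µM final. Emission was recorded from 470–520 nm with excitation at 450 nm. The integrated spectral area was corrected for probe emission without peptide. Values are means of three experiments.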
# [4] = molecular target: Major prion protein (Mesocricetus auratus) (UniProt P04273); assay: Inhibition of Syrian hamster prion protein (109-149) aggregation assessed as changes in light scattering at 0.2 uM by spectrofluorimetric analysis relative to control; outline: as §1
# [5] = molecular target: Major prion protein (Mesocricetus auratus) (UniProt P04273); assay: Inhibition of Syrian hamster prion protein (109-149) aggregation assessed as changes in light scattering at 1 uM by spectrofluorimetric analysis relative to control; outline: as §1
# Chain of Major prion protein (Mesocricetus auratus) (P04273 whole entry): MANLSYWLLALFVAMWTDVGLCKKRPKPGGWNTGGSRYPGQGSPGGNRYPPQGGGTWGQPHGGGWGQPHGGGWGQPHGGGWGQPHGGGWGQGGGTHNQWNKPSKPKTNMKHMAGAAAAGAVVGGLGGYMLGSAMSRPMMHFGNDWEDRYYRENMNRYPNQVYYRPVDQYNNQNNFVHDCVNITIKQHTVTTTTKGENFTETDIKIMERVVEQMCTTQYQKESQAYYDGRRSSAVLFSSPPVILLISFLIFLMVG
SMILES,C50 [1] [µM],inhibition [2] [%],Activity [3],inhibition [4] [%],inhibition [5] [%]
Nc1ccnc2cc(Cl)ccc12,0.2,50,Active,50,8.4
CCN(CC)CCNc1ccnc2cc(SC(F)(F)F)ccc12,> 1,–,–,–,54
NCCNc1ccnc2cc(Cl)ccc12,0.1,50,Active,50,7.9
CN(C)CCNc1ccnc2cc(Cl)ccc12,> 1,–,–,–,82
CNc1ccnc2cc(Cl)ccc12,> 0.9,–,Active,–,38.6
Clc1ccc2c(NC3CCCC3)ccnc2c1,> 1,–,Active,–,–
OCCNc1ccnc2cc(Cl)ccc12,> 1,–,Active,–,97
